Assay results as given in ChEMBL document CHEMBL3244396, “Synthesis and antileukemic activity of 5-substituted 2,3-dihydro-6,7-bis(hydroxymethyl)-1H-pyrrolizine diesters” (J Med Chem, 1977).

Legend:
[1] = test system: P388; experiment: Antitumor activity against mouse P388 cells allografted in female CDF1 mouse assessed as change in body weight at 50 mg/kg, ip administered daily for 9 days as Klucel suspension starting 24 hrs after tumor inoculation; type: functional; settings: route intraperitoneal
Method in brief: (§1)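 Ascitic fluid carrying P388 cells was inoculated ip. Compound was given ip in nine daily doses, starting 24 h after inoculation, in Klucel (hydroxypropylcellulose) suspension or in saline with Tween-80. Body-weight difference (treated minus control) was recorded on day 5. Survival was scored as %T/C of median survival time, and 30-day survival counted as cure.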

[2] = test system: L1210; experiment: Antileukemic activity against mouse L1210 cells allografted in female BDF1 mouse assessed as change in body weight at 50 mg/kg, ip administered daily for 9 days as Klucel suspension starting 24 hrs after tumor inoculation; type: functional; settings: route intraperitoneal
Method in brief: (§2)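 Ascitic fluid carrying L1210 cells was inoculated ip. Compound was given ip as a Klucel (hydroxypropylcellulose) suspension in nine daily doses, starting 24 h after inoculation. Body-weight difference (treated minus control) was recorded on day 5. Survival was scored as %T/C of mean survival time.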

[3] = test system: Mus musculus; experiment: Toxicity in female CDF1 mouse allografted with mouse P388 cells assessed as animal survival at 50 mg/kg, ip administered daily for 9 days as Klucel suspension starting 24 hrs after tumor inoculation; type: organism-based; set-up: dose 50 mg/kg, route intraperitoneal; settings: in vivo
Method in brief: (§3)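 P-388 leukemia ascitic fluid inoculated ip. Compound given ip as a suspension in Klucel (hydroxypropylcellulose), once daily for nine doses beginning 24 h post-inoculation. Acute toxicity assessed as toxicity-day survivors per group. Survival was followed up to 30 days, with 30-day survival counted as "cure". Follows NCI screening protocols.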

[4] = test system: P388; experiment: Antitumor activity against mouse P388 cells allografted in female CDF1 mouse assessed as change in body weight at 200 mg/kg, ip administered daily for 9 days as Klucel suspension starting 24 hrs after tumor inoculation; type: functional; settings: route intraperitoneal; method in brief: as §1
[5] = test system: L1210; experiment: Antileukemic activity against mouse L1210 cells allografted in female BDF1 mouse assessed as host mean survival time at 100 mg/kg, ip administered daily for 9 days as Klucel suspension starting 24 hrs after tumor inoculation relative to control; type: functional; settings: route intraperitoneal
Method in brief: (§4)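 L1210 leukemia given as an ascitic fluid cell inoculum, ip, to mice of the strain and sex in each line. Test material was given ip for nine daily doses starting 24 h after inoculation, in a Klucel (hydroxypropylcellulose) suspension. Read-out is mean survival time as %T/C versus controls, with >125 taken as significant.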

[6] = test system: L1210; experiment: Antileukemic activity against mouse L1210 cells allografted in female BDF1 mouse assessed as host mean survival time at 200 mg/kg, ip administered daily for 9 days as Klucel suspension starting 24 hrs after tumor inoculation relative to control; type: functional; settings: route intraperitoneal; method in brief: as §4
[7] = test system: P388; experiment: Antitumor activity against mouse P388 cells allografted in female BDF1 mouse assessed as change in body weight at 25 mg/kg, ip administered daily for 9 days as Klucel suspension starting 24 hrs after tumor inoculation; type: functional; settings: route intraperitoneal; method in brief: as §1
[8] = test system: L1210; experiment: Antileukemic activity against mouse L1210 cells allografted in female BDF1 mouse assessed as change in body weight at 12.5 mg/kg, ip administered daily for 9 days as Klucel suspension starting 24 hrs after tumor inoculation; type: functional; settings: route intraperitoneal; method in brief: as §2
[9] = test system: P388; experiment: Antitumor activity against mouse P388 cells allografted in female BDF1 mouse assessed as change in body weight at 12.5 mg/kg, ip administered daily for 9 days as Klucel suspension starting 24 hrs after tumor inoculation; type: functional; settings: route intraperitoneal; method in brief: as §1
[10] = test system: Mus musculus; experiment: Toxicity in female BDF1 mouse allografted with mouse L1210 cells assessed as animal survival at 50 mg/kg, ip administered daily for 9 days as Klucel suspension starting 24 hrs after tumor inoculation measured on fifth day; type: organism-based; set-up: dose 50 mg/kg, route intraperitoneal; settings: in vivo
Method in brief: (§5)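 L1210 leukemia passaged as ascitic fluid and inoculated ip. Test agent given ip as a Klucel (hydroxypropylcellulose) suspension, nine daily doses starting 24 h after tumor inoculation. Acute toxicity read as toxicity-day survivors per group (out of 6), recorded on day 5. Animal weight difference T − C was also recorded. Follows NCI screening protocols.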

[11] = test system: Mus musculus; experiment: Toxicity in female BDF1 mouse allografted with mouse L1210 cells assessed as animal survival at 25 mg/kg, ip administered daily for 9 days as Klucel suspension starting 24 hrs after tumor inoculation measured on fifth day; type: organism-based; set-up: dose 25 mg/kg, route intraperitoneal; settings: in vivo; method in brief: as §5
[12] = test system: L1210; experiment: Antileukemic activity against mouse L1210 cells allografted in female BDF1 mouse assessed as host mean survival time at 12.5 mg/kg, ip administered daily for 9 days as Klucel suspension starting 24 hrs after tumor inoculation relative to control; type: functional; settings: route intraperitoneal; method in brief: as §4
[13] = test system: L1210; experiment: Antileukemic activity against mouse L1210 cells allografted in female BDF1 mouse assessed as change in body weight at 25 mg/kg, ip administered daily for 9 days as Klucel suspension starting 24 hrs after tumor inoculation; type: functional; settings: route intraperitoneal; method in brief: as §2
[14] = test system: L1210; experiment: Antileukemic activity against mouse L1210 cells allografted in female BDF1 mouse assessed as change in body weight at 100 mg/kg, ip administered daily for 9 days as Klucel suspension starting 24 hrs after tumor inoculation; type: functional; settings: route intraperitoneal; method in brief: as §2
[15] = test system: L1210; experiment: Antileukemic activity against mouse L1210 cells allografted in female BDF1 mouse assessed as change in body weight at 200 mg/kg, ip administered daily for 9 days as Klucel suspension starting 24 hrs after tumor inoculation; type: functional; settings: route intraperitoneal; method in brief: as §2
[16] = test system: Mus musculus; experiment: Toxicity in female BDF1 mouse allografted with mouse P388 cells assessed as animal survival at 12.5 mg/kg, ip administered daily for 9 days as Klucel suspension starting 24 hrs after tumor inoculation; type: organism-based; set-up: dose 12.5 mg/kg, route intraperitoneal; settings: in vivo; method in brief: as §3
[17] = test system: P388; experiment: Antitumor activity against mouse P388 cells allografted in female BDF1 mouse assessed as disease cures by measuring 30-days host survival at 12.5 mg/kg, ip administered daily for 9 days as Klucel suspension starting 24 hrs after tumor inoculation relative to control; type: functional; settings: route intraperitoneal
Method in brief: (§6)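 P388 leukemia given as an ascitic fluid cell inoculum, ip, to mice of the strain and sex in each line. Nine daily ip doses were given in a Klucel (hydroxypropylcellulose) suspension, starting 24 h after inoculation. Read-out is median survival time as %T/C, with >125 taken as significant; a "cure" means 30-day survival.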

[18] = test system: P388; experiment: Antitumor activity against mouse P388 cells allografted in female CDF1 mouse assessed as disease cures by measuring 30-days host survival at 100 mg/kg, ip administered daily for 9 days as Klucel suspension starting 24 hrs after tumor inoculation relative to control; type: functional; settings: route intraperitoneal; method in brief: as §6
[19] = test system: Mus musculus; experiment: Toxicity in female CDF1 mouse allografted with mouse P388 cells assessed as animal survival at 100 mg/kg, ip administered daily for 9 days as Klucel suspension starting 24 hrs after tumor inoculation; type: organism-based; set-up: dose 100 mg/kg, route intraperitoneal; settings: in vivo; method in brief: as §3
[20] = Cytotoxicity against human 9KB cells treated as ethanol solution; type: functional; settings: read-out: ED50 (the source's name)
Method in brief: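 Compound applied as an ethanol solution; activity read out as ED50 under the general screening protocol.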

[21] = test system: P388; experiment: Antitumor activity against mouse P388 cells allografted in female CDF1 mouse assessed as disease cures by measuring 30-days host survival at 50 mg/kg, ip administered daily for 9 days as Klucel suspension starting 24 hrs after tumor inoculation relative to control; type: functional; settings: route intraperitoneal; method in brief: as §6
[22] = test system: Mus musculus; experiment: Toxicity in female BDF1 mouse allografted with mouse L1210 cells assessed as animal survival at 12.5 mg/kg, ip administered daily for 9 days as Klucel suspension starting 24 hrs after tumor inoculation measured on fifth day; type: organism-based; set-up: dose 12.5 mg/kg, route intraperitoneal; settings: in vivo
Method in brief: (§7)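 Female BDF1 mice bearing ip ascitic L1210 inoculum got nine daily ip doses in a Klucel suspension, starting 24 h after tumor inoculation. Toxicity was scored as toxicity-day survivors out of the group, recorded on the fifth day. Animal weight difference (T − C) was also tabulated.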

[23] = test system: L1210; experiment: Antileukemic activity against mouse L1210 cells allografted in female BDF1 mouse assessed as host mean survival time at 25 mg/kg, ip administered daily for 9 days as Klucel suspension starting 24 hrs after tumor inoculation relative to control; type: functional; settings: route intraperitoneal; method in brief: as §4
[24] = test system: L1210; experiment: Antileukemic activity against mouse L1210 cells allografted in female BDF1 mouse assessed as host mean survival time at 50 mg/kg, ip administered daily for 9 days as Klucel suspension starting 24 hrs after tumor inoculation relative to control; type: functional; settings: route intraperitoneal; method in brief: as §4
[25] = test system: P388; experiment: Antitumor activity against mouse P388 cells allografted in female CDF1 mouse assessed as change in body weight at 100 mg/kg, ip administered daily for 9 days as Klucel suspension starting 24 hrs after tumor inoculation; type: functional; settings: route intraperitoneal; method in brief: as §1
[26] = test system: Mus musculus; experiment: Toxicity in female CDF1 mouse allografted with mouse P388 cells assessed as animal survival at 200 mg/kg, ip administered daily for 9 days as Klucel suspension starting 24 hrs after tumor inoculation; type: organism-based; set-up: dose 200 mg/kg, route intraperitoneal; settings: in vivo; method in brief: as §3
[27] = test system: P388; experiment: Antitumor activity against mouse P388 cells allografted in female BDF1 mouse assessed as disease cures by measuring 30-days host survival at 25 mg/kg, ip administered daily for 9 days as Klucel suspension starting 24 hrs after tumor inoculation relative to control; type: functional; settings: route intraperitoneal; method in brief: as §6
[28] = test system: Mus musculus; experiment: Toxicity in female BDF1 mouse allografted with mouse P388 cells assessed as animal survival at 25 mg/kg, ip administered daily for 9 days as Klucel suspension starting 24 hrs after tumor inoculation; type: organism-based; set-up: dose 25 mg/kg, route intraperitoneal; settings: in vivo; method in brief: as §3
[29] = test system: Mus musculus; experiment: Toxicity in female BDF1 mouse allografted with mouse L1210 cells assessed as animal survival at 100 mg/kg, ip administered daily for 9 days as Klucel suspension starting 24 hrs after tumor inoculation measured on fifth day; type: organism-based; set-up: dose 100 mg/kg, route intraperitoneal; settings: in vivo; method in brief: as §7

For `CC(=O)OCc1c(COC(C)=O)c(-c2ccc(Cl)cc2)n2c1CCC2`, the Activity [1] was -1.9 g, the Activity [2] was -1.8 g and the Activity [3] was “Non-toxic”. It also gave an Activity [4] of 0.5 g, a T/C [5] of 76% and a T/C [6] of 64%. It also gave an Activity [7] of -0.2 g, an Activity [8] of 0.7 g and an Activity [9] of -0.6 g. The Activity [10] was “Non-toxic”, the Activity [11] was “Non-toxic” and the T/C [12] was 95%. For the same molecule, the Activity [13] was 0.6 g, the Activity [14] was -3.8 g and the Activity [15] was -3.8 g. For the same molecule, the Activity [16] was “Non-toxic”, the T/C [17] was 119% and the T/C [18] was 66%. For the same molecule, the Activity [19] was “Non-toxic”, the EC50 [20] was > 2.8 µg/mL and the T/C [21] was 118%. The Activity [22] was “Non-toxic”, the T/C [23] was 102% and the T/C [24] was 117%. For the same molecule, the Activity [25] was -3.3 g, the Activity [26] was “Toxic” and the T/C [27] was 123%. For the same molecule, the Activity [28] was “Non-toxic” and the Activity [29] was “Non-toxic”.
